Activity calls are given as the source filed them.
What was measured:
Mus musculus [1] = assay: Antiarrhythmic index, ratio of LD50 for Swiss albino mouse to ED50 for calcium chloride-induced Swiss albino mouse; type: functional, Heart
Method in brief: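 ED50 taken as mean effective dose preventing arrhythmia-associated death, reported only when below ½ LD50. LD50 from acute i.v. toxicity in mice. Index computed as LD50/ED50.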

[2] = Toxicity in iv dosed Swiss albino mouse after 72 hrs; type: organism-based; conditions: in vivo
Method in brief: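 Albino Swiss mice of both sexes, 18-22 g, received aqueous solutions via tail vein at increasing doses. Mortality and behavioural changes followed for 72 h. LD50 reported in mg/kg with range in parentheses.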

Mus musculus [3] = assay: Antiarrhythmic activity in iv dosed Swiss albino mouse assessed as inhibition of calcium chloride-induced cardiac arrhythmia after 15 mins; type: functional; conditions: Heart, 0.25 h
Method in brief: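 Swiss albino mice received compound i.v. at doses up to ½ LD50 (acute i.v. toxicity measured beforehand). Fifteen minutes later arrhythmia was provoked by i.v. calcium chloride (3%, 280 mg/kg). ED50 was taken as the mean effective dose preventing arrhythmia-associated mortality, and was determined only when below ½ LD50.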

Oryctolagus cuniculus = assay: Surface anesthetic effect in New Zealand white rabbit assessed as time duration; type: functional
Method in brief: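 Rabbit corneal reflex test: 1% aqueous solution (0.25 ml) instilled into the conjunctival sac over 30 sec. Cornea touched with a pointer (up to 100 per series) at 8, 10, 12 and 15 min, then every 5 min. Six animals per compound; mean ± SEM.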

Rattus norvegicus [4] = assay: Anesthetic effect in Wistar rat assessed as duration of blockage of muscle contraction by infiltration local anaesthetic activity assay; type: functional, Muscle tissue
Method in brief: (§1)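 Shaved lumbar back skin of Wistar rats; electrical stimulation threshold for surface muscle contraction found first (rectangular pulses, 0.36 to 14.0 V, 0.3 ms, 50 Hz). 0.5% compound in saline given as 0.2 ml intradermal plus 0.2 ml subcutaneous. Threshold re-measured at 3 and 5 min, then every 5 min until back to baseline. Depth is % threshold change from initial; >2-fold rise = 100% anaesthesia. Six rats per compound.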

Rattus norvegicus [5] = assay: Anesthetic effect in Wistar rat assessed as time taken for blockage of muscle contraction by infiltration local anaesthetic activity assay; type: functional, Muscle tissue; method in brief: as §1
Rattus norvegicus [6] = assay: Anesthetic effect in Wistar rat assessed as duration of complete blockage of muscle contraction by infiltration local anaesthetic activity assay; type: functional, Muscle tissue; method in brief: as §1
Rattus norvegicus [7] = assay: Anesthetic effect in Wistar rat assessed as increase in threshold value by infiltration local anaesthetic activity assay relative to control; type: functional; method in brief: as §1
Rattus norvegicus [8] = assay: Anesthetic effect in Wistar rat assessed as increase in depth of anesthesia after 35 mins by infiltration local anaesthetic activity assay relative to control; type: functional, organism-based; method in brief: as §1

With `Cc1ccccc1NC(=O)[C@@H]1CCCN1Cc1ccccc1.Cl` the “Ratio LD50/ED50” value (Mus musculus [1]) was 3.3, the LD50 at 72 h [2] was 35.5 mg/kg and the ED50 (Mus musculus [3]) was 10.9 mg/kg.
Work on `Cc1ccccc1NC(=O)[C@@H]1CCCN1C.Cl` yielded an LD50 at 72 h [2] of 32.5 mg/kg and an ED50 (Mus musculus [3]) greater than 16.3 mg/kg.
In the case of `CCCCN1CCCC1C(=O)Nc1ccccc1C(F)(F)F.Cl` (mixture of isomers), the “Ratio LD50/ED50” value (Mus musculus [1]) was 6.1, the LD50 at 72 h [2] was 35.5 mg/kg and the Time (Oryctolagus cuniculus) was 20.4 min. For the same molecule, the ED50 (Mus musculus [3]) was 5.8 mg/kg.
In the case of `CCCCN1CCCC1C(=O)Nc1ccccc1CC.Cl` (mixture of isomers), the “Ratio LD50/ED50” value (Mus musculus [1]) was 4.2, the LD50 at 72 h [2] was 30 mg/kg and the Time (Oryctolagus cuniculus) was 12.7 min. For the same molecule, the ED50 (Mus musculus [3]) was 7.1 mg/kg.
For `CCCCN1CCCC1C(=O)Nc1ccccc1I.Cl` (mixture of isomers), the “Ratio LD50/ED50” value (Mus musculus [1]) was 5.6, the LD50 at 72 h [2] was 41 mg/kg and the Time (Oryctolagus cuniculus) was 20.3 min. For the same molecule, the ED50 (Mus musculus [3]) was 7.3 mg/kg.
For `CCCCN1CCCC1C(=O)Nc1ccc(Cl)cc1Cl.Cl` (mixture of isomers), the LD50 at 72 h [2] was 32.5 mg/kg and the ED50 (Mus musculus [3]) was greater than 16.3 mg/kg.
With `CCCCN1CCCC1C(=O)Nc1ccc(Br)cc1Br.Cl` (mixture of isomers) the “Ratio LD50/ED50” value (Mus musculus [1]) was 3.5, the LD50 at 72 h [2] was 239 mg/kg and the ED50 (Mus musculus [3]) was 69 mg/kg.
With `CCCCCN1CCCC1C(=O)Nc1ccccc1C.Cl` (mixture of isomers) the “Ratio LD50/ED50” value (Mus musculus [1]) was 5.9, the LD50 at 72 h [2] was 32.5 mg/kg and the Time (Oryctolagus cuniculus) was 59.8 min. The ED50 (Mus musculus [3]) was 5.5 mg/kg.
With `CCCCCCN1CCCC1C(=O)Nc1ccccc1C.Cl` (mixture of isomers) the Time (Rattus norvegicus [4]) was 115 min, the “Ratio LD50/ED50” value (Mus musculus [1]) was 6.3 and the LD50 at 72 h [2] was 35.5 mg/kg. It also gave a Time (Oryctolagus cuniculus) of 75.7 min, an ED50 (Mus musculus [3]) of 5.6 mg/kg and a Time (Rattus norvegicus [5]) of 1 min.
Molecule `Cc1ccccc1NC(=O)C1CCCN1C1CCCCC1.Cl` (mixture of isomers) has an LD50 at 72 h [2] of 12.9 mg/kg, a Time (Oryctolagus cuniculus) of 46.5 min and an ED50 (Mus musculus [3]) greater than 6.5 mg/kg.
With `Cc1ccc(NC(=O)C2CCCN2C2CCCCC2)c(C)c1.Cl` (mixture of isomers) the Time (Rattus norvegicus [4]) was 126.3 min, the “Ratio LD50/ED50” value (Mus musculus [1]) was 7.3 and the LD50 at 72 h [2] was 65 mg/kg. The Time (Oryctolagus cuniculus) was 73.2 min, the ED50 (Mus musculus [3]) was 8.9 mg/kg and the Time (Rattus norvegicus [5]) was 1 min.
For `Cl.O=C(Nc1ccccc1Cl)C1CCCN1C1CCCCC1` (mixture of isomers), the “Ratio LD50/ED50” value (Mus musculus [1]) was 6.9, the LD50 at 72 h [2] was 95 mg/kg and the Time (Oryctolagus cuniculus) was 41.3 min. For the same molecule, the ED50 (Mus musculus [3]) was 13.7 mg/kg.
`CCN1CCCC1C(=O)Nc1ccccc1C.Cl` (mixture of isomers) gave an LD50 at 72 h [2] of 36.8 mg/kg and an ED50 (Mus musculus [3]) greater than 18.4 mg/kg.
In the case of `CCCCN1CCCC1C(=O)Nc1ccccc1C.Cl` (mixture of isomers), the “Ratio LD50/ED50” value (Mus musculus [1]) was 3, the LD50 at 72 h [2] was 16.3 mg/kg and the Time (Oryctolagus cuniculus) was 49.4 min. It also gave an ED50 (Mus musculus [3]) of 5.4 mg/kg, a Time (Rattus norvegicus [6]) of 12.5 min and a Time (Rattus norvegicus [5]) of 1 min.
Molecule `CCCCN1CCCC1C(=O)Nc1c(C)cccc1C.Cl` (mixture of isomers) has an Activity (Rattus norvegicus [7]) of 90%, an LD50 at 72 h [2] of 9.2 mg/kg and a Time (Oryctolagus cuniculus) of 57.5 min. For the same molecule, the ED50 (Mus musculus [3]) was greater than 4.6 mg/kg, the Time (Rattus norvegicus [6]) was 20 min and the Time (Rattus norvegicus [5]) was 1 min.
`CCCCN1CCCC1C(=O)Nc1ccc(C)cc1C.Cl` (mixture of isomers) showed an LD50 at 72 h [2] of 60 mg/kg, a Time (Oryctolagus cuniculus) of 59 min and an ED50 (Mus musculus [3]) greater than 30 mg/kg.
For `CCCCN1CCCC1C(=O)Nc1ccccc1C` (racemic), the Activity (Rattus norvegicus [8]) was “inactive”.
For `CCCCN1CCCCC1C(=O)Nc1c(C)cccc1C` (stereo not drawn) [BUPIVACAINE], the Time (Rattus norvegicus [4]) was 155 min, the “Ratio LD50/ED50” value (Mus musculus [1]) was 2.5 and the LD50 at 72 h [2] was 8.9 mg/kg. The Time (Oryctolagus cuniculus) was 94 min, the ED50 (Mus musculus [3]) was 3.5 mg/kg and the Time (Rattus norvegicus [6]) was 102.5 min. It also gave a Time (Rattus norvegicus [5]) of 1 min.
For `Cc1cc(C)c(NC(=O)C2CCCN2C2CCCCC2)c(C)c1.Cl` (stereo not drawn) [CYCLOMECAINE], the “Ratio LD50/ED50” value (Mus musculus [1]) was 5.2, the LD50 at 72 h [2] was 15 mg/kg and the Time (Oryctolagus cuniculus) was 124.5 min. It also gave an ED50 (Mus musculus [3]) of 2.9 mg/kg.
For `CCN(CC)CC(=O)Nc1c(C)cccc1C` [LIDOCAINE], the Time (Oryctolagus cuniculus) was 37.8 min and the ED50 (Mus musculus [3]) was 7.7 mg/kg.
For `CCCN1CCCC[C@H]1C(=O)Nc1c(C)cccc1C` [ROPIVACAINE], the Time (Rattus norvegicus [4]) was 80 min, the “Ratio LD50/ED50” value (Mus musculus [1]) was 3.8 and the LD50 at 72 h [2] was 14.1 mg/kg. For the same molecule, the Time (Oryctolagus cuniculus) was 58.4 min, the ED50 (Mus musculus [3]) was 3.7 mg/kg and the Time (Rattus norvegicus [6]) was 58.8 min. It also gave a Time (Rattus norvegicus [5]) of 1 min.

Source: ChEMBL document CHEMBL2385077, “Synthesis, local anaesthetic and antiarrhythmic activities of N-alkyl derivatives of proline anilides” (Eur J Med Chem, 2013)
